Assay results published in PubChem BioAssay.
Results filed as inconclusive are left out.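 How the source made its calls, unless noted: active means cell viability at or below a set limit in both duplicate runs, the limit being the all-compound median minus 4 SD (cut at about 23% in these data, passing the limit was not always enough); inconclusive means no clear call, values can overlap the other calls; inactive means the rest.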

Columns and labels:
[1] = OD615 S. cerevisiae growth inhibition, permissive medium, pilot counter-assay, permissive growth control for S. cerevisiae lifespan shortening project (AID 705;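 active means growth inhibition above 25% in both replicates, a cutoff set 3 SD above the mean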); settings: OD615, 24 h, at 10 µM, hits give high values
In short: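 Timing: 24 h exposure, 30 °C / Material: Saccharomyces cerevisiae strain carrying genetically modified DeaD replicative-lifespan system / Signal: OD at 615 nm / Compound: 10 µM single dose, 0.25% DMSO / Medium: SC raffinose/galactose permissive medium / Evaluation: reduction in yeast growth (OD615)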

[2] = Restrictive medium S. cerevisiae growth inhibition, OD615, pilot screen of yeast lifespan reduction project, restrictive growth control (AID 706;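 active means growth inhibition above a set limit, 3 SD over mean compound inhibition, in both replicates, cut at about 43% in these data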;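 further: modified DeaD lifespan yeast strain shifted to restrictive glucose medium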); settings: OD615, 48 h, at 10 µM, hits give high values
In short: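 System: Engineered S. cerevisiae DeaD strain | Detection: OD615 | Buffer or medium: CSMM-D glucose medium | Doses: 10 µM compound, 0.25% DMSO | Timing: 4 h pre-growth plus 48 h compound exposure, 30 °C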

[3] = viability gain of MRP-1-high H69AR cells under doxorubicin, pilot screen, MRP-1 activator project, CellTiter-Glo, duplicate (AID 807;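 active means viability increase at or above a cutoff of the median across tested compounds plus 3 SD, cut at about 8.5% in these data, passing the limit was not always enough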;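 further: compound pretreatment 18-22 h then 72 h combined with doxorubicin; 0% = doxorubicin alone and 100% = vehicle without doxorubicin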); settings: H69AR viability with doxorubicin, CellTiter-Glo luminescence; at 10 µM; hits give high values
[4] = growth suppression of beta-catenin knockout HCT116, pilot screen, human colon tumor cells (AID 823); settings: CellTiter-Glo, 60 h, at 10 µM, hits give low values;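 further: 0% = wells killed by 20 µM Hyamine and 100% = untreated DMSO cell wells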
[5] = growth suppression of PTEN-deleted HCT116, pilot screen, cell-based, HCT116 clonal line, CellTiter-Glo (AID 824;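 active means viability at or below 27.92% in each of two runs, the all-compound median minus 4 SD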;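 further: 0% = 20 µM Hyamine control and 100% = vehicle cell control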); settings: 60 h, at 10 µM, hits give low values
[6] = inhibitors of the yeast RAM network, pilot screen, dse1pr::URA3 reporter, 5-FOA selection (AID 869;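 active means inhibition over a set limit, the all-compound mean plus 3 SD, in both replicate runs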;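 further: 0% = DMSO wells with no growth and 100% = 10 µM 1-NA-PP1 with full growth; RAM network block rescues cells from 5-FOA so hits raise OD615 growth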); settings: S. cerevisiae dse1pr::URA3 5-FOA growth, OD615, 2 d; at 10 µM; hits give high values; strain carries analog-sensitive mutant Cbk1 kinase
[7] = RAM signaling pathway blockade in yeast – S. cerevisiae, Pdr1DBD-CYC8 efflux-inhibited sensitized strain, primary screen (AID 1298;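 active means RAM network inhibition above 8.4% in each of two replicates, 3 SD over the compound average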;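 further: 0% = DMSO untreated cells without growth and 100% = 10 µM 1-NA-PP1 full growth; higher means more yeast growth rescued from 5-FOA killing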); settings: S. cerevisiae cbk1-as DSE1-URA3 strain, 5-FOA growth OD615, 2 d; at 50 µM; hits give high values

COc1cc(C2C(C(N)=O)=C(C)Nc3nc(CCCO)nn32)cc(OC)c1OC (stereo not drawn)
inactive: growth inhibition [1] -3.16% | growth inhibition [2] -9.14% | viability increase [3] -0.36% | viability [4] 101% | viability [5] 95% | inhibition [6] 0.785% | RAM network inhibition [7] 0.15%

Cc1nc2c(c(C)nn2-c2ccccc2)c(C)c1Cl
inactive: growth inhibition [1] -4.98% | growth inhibition [2] -5.5% | viability increase [3] -2.73% | viability [4] 88.6% | viability [5] 87.9% | inhibition [6] 3.09% | RAM network inhibition [7] 2.46%

COc1ccc(CCNC(=O)c2c(-c3ccccc3)noc2C)cc1OC
inactive: growth inhibition [1] 3.07% | growth inhibition [2] -2.27% | viability increase [3] 0.19% | viability [4] 102% | viability [5] 101% | inhibition [6] 2.2% | RAM network inhibition [7] 0.43%

Cc1ccc(S(=O)(=O)N2C(=S)SCC2(C)C)cc1
inactive: growth inhibition [1] -0.04% | growth inhibition [2] 14.3% | viability increase [3] -1.47% | viability [4] 91.9% | viability [5] 83.5% | inhibition [6] -1.13% | RAM network inhibition [7] 0.51%

O=C(NCS(=O)(=O)c1ccccc1)c1ccccc1
inactive: growth inhibition [1] -15.4% | growth inhibition [2] -4.22% | viability increase [3] -0.04% | viability [4] 101% | viability [5] 101% | inhibition [6] 0.675% | RAM network inhibition [7] 1.79%

O=C1C2CC=C(Cl)CC2C(=O)N1CC1Cc2ccccc2CO1 (stereo not drawn)
inactive: growth inhibition [1] -5.07% | growth inhibition [2] 0.875% | viability increase [3] 1.29% | viability [4] 96.2% | viability [5] 101% | inhibition [6] 2.77% | RAM network inhibition [7] -2.81%

C=C(C)c1cccc(C(C)(C)NC(=O)N2CCN(c3ccccn3)CC2)c1
inactive: growth inhibition [1] -11.1% | growth inhibition [2] 0.485% | viability increase [3] -0.48% | viability [4] 75.8% | viability [5] 89.6% | inhibition [6] 1.06% | RAM network inhibition [7] 1.43%

O=C(c1ccccc1NS(=O)(=O)c1cccs1)N1CCCC1
inactive: growth inhibition [1] -1.34% | growth inhibition [2] 3.17% | viability increase [3] -0.63% | viability [4] 93.1% | viability [5] 94.1% | inhibition [6] 1.84% | RAM network inhibition [7] 1.28%

CCOC(=O)N1CCC(NC(=O)c2ccc(CS(=O)(=O)c3ccc(OC)cc3)o2)CC1
inactive: growth inhibition [1] 5.7% | growth inhibition [2] -8.08% | viability increase [3] -2.5% | viability [4] 104% | viability [5] 94.1% | inhibition [6] 1.96% | RAM network inhibition [7] 1.82%

Cc1sc2nc(SCC(=O)OC(C)C)n(C)c(=O)c2c1C
inactive: growth inhibition [1] -2.81% | growth inhibition [2] 31.4% | viability increase [3] -1.84% | viability [4] 105% | viability [5] 94.8% | inhibition [6] 2.59% | RAM network inhibition [7] 2.75%

NC(=O)c1ccsc1NC(=O)C1CCCCC1
inactive: growth inhibition [1] -3.66% | growth inhibition [2] -5.7% | viability increase [3] -0.9% | viability [4] 102% | viability [5] 101% | inhibition [6] 0.965% | RAM network inhibition [7] 0.22%

COCC(C)NC(=O)NC1(C(F)(F)F)Oc2ccc(Cl)cc2O1 (stereo not drawn)
inactive: growth inhibition [1] -10% | growth inhibition [2] -25.1% | viability increase [3] -5.78% | viability [4] 32.7% | viability [5] 38% | inhibition [6] 0.985% | RAM network inhibition [7] 4.1%

NC(=O)c1nc(C2CCCCC2)nc2c1[nH]c(=O)n2-c1ccc(F)cc1
inactive: growth inhibition [1] -13.1% | growth inhibition [2] -17.8% | viability increase [3] -3.71% | viability [4] 87.4% | viability [5] 86% | inhibition [6] 1.69% | RAM network inhibition [7] 5.24%

Cc1sc2ncnc(NCc3ccco3)c2c1C
inactive: growth inhibition [1] 4.72% | growth inhibition [2] 6.04% | viability increase [3] -6.03% | viability [4] 55.6% | viability [5] 62.3% | inhibition [6] 1.61% | RAM network inhibition [7] 6.13%

Cc1ccc(CC2CC(=O)N(c3cc(C)on3)C2=O)cc1 (stereo not drawn)
inactive: growth inhibition [1] -17.8% | growth inhibition [2] -19.9% | viability increase [3] 0.79% | viability [4] 100% | viability [5] 94% | inhibition [6] 1.73% | RAM network inhibition [7] -0.79%

COc1ccc(S(=O)(=O)Nc2ccc3oc(C)c(C(=O)O)c3c2)cc1
inactive: growth inhibition [1] 3.11% | growth inhibition [2] -3.25% | viability increase [3] -2.36% | viability [4] 95.5% | viability [5] 91.2% | inhibition [6] 1.54% | RAM network inhibition [7] 3.39%

CCC(C)NC(=O)c1cc(-c2ccccc2O)on1 (stereo not drawn)
inactive: growth inhibition [1] -10.7% | growth inhibition [2] -4.76% | viability increase [3] -1.23% | viability [4] 94% | viability [5] 86.2% | inhibition [6] 1.73% | RAM network inhibition [7] 2.61%

CCOC(=O)N1CCC(N2C(=O)c3ccccc3C2=O)CC1
inactive: growth inhibition [1] -1.78% | growth inhibition [2] -3.71% | viability increase [3] 0.37% | viability [4] 102% | viability [5] 98.8% | inhibition [6] 1.98% | RAM network inhibition [7] -0.31%

COc1ccc(NC(C)=O)c2nc(C)c(C)nc12
inactive: growth inhibition [1] 7.39% | growth inhibition [2] -2.71% | viability increase [3] -3.32% | viability [4] 98% | viability [5] 93.9% | inhibition [6] 1.17% | RAM network inhibition [7] 1.29%

COc1ccc(OC)c(NC(=O)c2nnn(CCc3ccccc3)c2N)c1
inactive: growth inhibition [1] -5.97% | growth inhibition [2] -3.14% | viability increase [3] -4.62% | viability [4] 88% | viability [5] 89.7% | inhibition [6] 1.85% | RAM network inhibition [7] 13.1%

COc1cccc(-c2nc(CS(=O)(=O)CC(=O)NCCC(C)C)c(C)o2)c1
inactive: growth inhibition [1] 3.72% | growth inhibition [2] 7.53% | viability increase [3] 0.8% | viability [4] 94% | viability [5] 89.1% | inhibition [6] 0.36% | RAM network inhibition [7] 1.13%

Cc1cc(-n2c(SCCC#N)nnc2-c2cccnc2)ccc1Cl
inactive: growth inhibition [1] -12.4% | growth inhibition [2] -22.3% | viability increase [3] -2.79% | viability [4] 98.7% | viability [5] 94.5% | inhibition [6] 3.32% | RAM network inhibition [7] 5.99%

Cc1cc(C)c(NC(=O)CN2CCN(C)CC2)c(C)c1
inactive: growth inhibition [1] -1.99% | growth inhibition [2] 4.72% | viability increase [3] -1.53% | viability [4] 112% | viability [5] 92.3% | inhibition [6] 2.21% | RAM network inhibition [7] 1.38%

CCSc1nnc(Cc2cc(=O)[nH]c(=O)[nH]2)n1-c1ccc(Cl)cc1
inactive: growth inhibition [1] -15.2% | growth inhibition [2] -10% | viability increase [3] -0.84% | viability [4] 104% | viability [5] 102% | inhibition [6] 1.5% | RAM network inhibition [7] -0.99%
